# Source: ChEMBL document CHEMBL1145785, “Design, synthesis, and structure-activity relationships of alkylcarbamic acid aryl esters, a new class of fatty acid amide hydrolase inhibitors” (J Med Chem, 2003)
# Columns and labels:
# [1] = target: T1, Fatty-acid amide hydrolase 1 (Rattus norvegicus, UniProt P97612); assay: Inhibition of [3H]anandamide binding to fatty acid amide hydrolase of rat brain membrane
# T1 sequence (P97612 whole entry): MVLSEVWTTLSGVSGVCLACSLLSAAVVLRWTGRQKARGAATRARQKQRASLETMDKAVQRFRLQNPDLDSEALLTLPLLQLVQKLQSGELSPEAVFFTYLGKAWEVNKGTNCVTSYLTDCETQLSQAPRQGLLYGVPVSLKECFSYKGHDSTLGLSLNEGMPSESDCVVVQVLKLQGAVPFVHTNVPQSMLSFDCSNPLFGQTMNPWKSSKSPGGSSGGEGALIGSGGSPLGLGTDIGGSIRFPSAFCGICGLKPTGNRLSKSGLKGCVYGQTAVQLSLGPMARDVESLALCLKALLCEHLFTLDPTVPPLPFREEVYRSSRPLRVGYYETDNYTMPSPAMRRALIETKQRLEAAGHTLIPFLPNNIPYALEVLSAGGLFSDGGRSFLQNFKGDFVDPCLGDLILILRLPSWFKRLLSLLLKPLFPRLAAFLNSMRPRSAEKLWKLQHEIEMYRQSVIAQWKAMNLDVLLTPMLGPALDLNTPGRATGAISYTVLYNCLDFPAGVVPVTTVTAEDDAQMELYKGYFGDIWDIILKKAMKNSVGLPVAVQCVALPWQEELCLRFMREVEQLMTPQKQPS
# Summary of the method: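 Membrane fractions prepared from rat brain homogenates; FAAH activity measured as hydrolysis of anandamide[ethanolamine-3H] (60 Ci/mmol) as substrate. Value reported as half-maximal inhibitory concentration (IC50) of FAAH activity.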
# [2] = target: T1, Fatty-acid amide hydrolase 1; assay: Fatty acid amide hydrolase inhibitory activity in rat brain membrane using [3H]anandamide as a substrate; format: cell membranes
# Summary of the method: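 Membrane fractions prepared from rat brain homogenates. FAAH activity measured as hydrolysis of [3H]anandamide, radiolabelled on the ethanolamine (60 Ci/mmol), used as substrate. IC50 taken as the half-maximal concentration for inhibition of hydrolysis.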
SMILES,IC50 [1] [µM],IC50 [2] [µM]
O=C(NC1CCCCC1)Oc1ccc(/C=C\c2ccccc2)cc1,0.263,0.266
CCCCNC(=O)Oc1ccc2cc(Br)ccc2c1,0.759,–
O=C(NC1CCCCC1)Oc1ccc2cccc(Br)c2c1,0.174,0.174
CCNC(=O)Oc1ccc(C)cc1,–,> 30
CCCCNC(=O)Oc1ccc(F)cc1,11.5,11.5
Cc1ccc(OC(=O)NC2CCCCC2)cc1,5.37,–
O=C(NC1CCCCC1)Oc1cccc(-c2ccccc2)c1,0.0631,–
S=C(NC1CCCCC1)Oc1ccc2ccccc2c1,–,> 30
S=C(NC1CCCCC1)Sc1ccc2ccccc2c1,–,> 30
CCCCCc1cccc(OC(=O)NC2CCCCC2)c1,0.186,0.188
CCCCNC(=O)Oc1ccc(OCc2ccccc2)cc1,0.389,0.39
O=C(NC1CCCCC1)Oc1ccc(-c2ccccc2)cc1,2.29,–
O=C(Cc1ccc2ccccc2c1)NC1CCCCC1,–,> 30
CCCCCCOC(=O)NC1CCCCC1,–,3.76
O=C(NC1CCCCC1)Oc1ccc(/C=C/c2ccccc2)cc1,3.31,–
O=C(NC1CCCCC1)Oc1ccc2ccccc2c1,0.324,–
Cc1cccc(OC(=O)NC2CCCCC2)c1,0.813,0.808
O=C(NC1CCCCC1)Oc1ccccc1,3.8,3.78
O=C(Nc1cccc(-c2ccccc2)c1)OC1CCCCC1,–,> 30
O=C(NC1CCCCC1)OCCCCCc1ccccc1,–,> 30
CNC(=O)Oc1ccc2ccccc2c1,–,18.3
O=C(Nc1ccc2ccccc2c1)NC1CCCCC1,–,> 30
O=C(NC1CCCCC1)Sc1ccc2ccccc2c1,–,15.6
CCc1ccc2cc(OC(=O)NC3CCCCC3)ccc2c1,3.55,3.53
S=C(Nc1ccc2ccccc2c1)NC1CCCCC1,–,> 30
CNC(=O)Oc1cccc2ccccc12 [CARBARIL],–,> 30
